Experimental data gathered from unrelated publications.
Target: Dual specificity mitogen-activated protein kinase kinase 4 (MAP2K4, Homo sapiens, UniProt P45985)
One construct used (P45985 1-399): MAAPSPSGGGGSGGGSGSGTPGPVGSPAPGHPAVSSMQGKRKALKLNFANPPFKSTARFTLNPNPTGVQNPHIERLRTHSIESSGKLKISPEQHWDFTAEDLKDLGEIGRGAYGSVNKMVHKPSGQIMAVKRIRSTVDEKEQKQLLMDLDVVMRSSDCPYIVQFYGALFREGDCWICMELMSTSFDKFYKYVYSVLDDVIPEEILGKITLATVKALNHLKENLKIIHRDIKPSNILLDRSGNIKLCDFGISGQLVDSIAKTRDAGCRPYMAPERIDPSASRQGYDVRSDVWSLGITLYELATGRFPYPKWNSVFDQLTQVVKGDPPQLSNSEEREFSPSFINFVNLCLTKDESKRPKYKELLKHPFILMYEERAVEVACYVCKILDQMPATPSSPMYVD

COc1cc(-c2cn(C3CCc4ccccc4N(CC(F)(F)F)C3=O)nn2)ccc1-n1ccc(C)n1 (stereo not drawn)  remaining binding (cell-free assay; competition with immobilised ligand; 1 µM): 100%
O=C(NCC1CCOCC1)c1n[nH]cc1NC(=O)c1c(F)cccc1F  remaining binding (binding; competition with immobilised ligand; 1 µM): 68%
CS(=O)(=O)N1CCCC(NC(=O)[C@H](CCC2CCCCC2)NC(=O)c2ccc(CNC(=O)c3cnc4ccccn34)cc2)C1 (stereo partly drawn)  remaining binding (cell-free assay; competition with immobilised ligand; 0.1 µM): 100%
CCN1CCN(Cc2ccc(C(=O)Nc3ccc(C)c(Oc4ccc5c(c4)CC(=O)N5)c3)cc2C(F)(F)F)CC1  remaining binding (binding; competition with immobilised ligand; 1 µM): 100%
CC1CCCN1c1nccc(-c2cnn3ncccc23)n1 (stereo not drawn)  remaining binding (binding; 1 µM): 100%
O=C(c1ccc(Nc2ncc(Cl)c(-c3cc4ccccc4s3)n2)cc1)N1CCC(N2CCCC2)CC1  remaining binding (binding; competition with immobilised ligand; 1 µM): 69%
Cc1nc(C2CCN(C(=O)c3ccc(OC(F)(F)F)cc3N)CC2)c2ncc(N3CCN(C)CC3)cc2n1  remaining binding (cell-free assay; competition with immobilised ligand; 1 µM): 100%
COc1ccnn2ncc(-c3ccnc(N(C)C)n3)c12  remaining binding (binding; 1 µM): 100%
CCC(=O)N[C@@H]1CC[C@H](C(=O)N(C)c2ccc(-c3nc4ccccc4o3)cc2)C1  remaining binding (cell-free assay; competition with immobilised ligand; 1 µM): 100%
CN(C)c1ncc(F)c(-c2cnn3ncccc23)n1  remaining binding (binding; 1 µM): 100%
Nc1ncc2c(n1)-c1c([nH]c3ccc(C#CC4CC4)cc13)CCCC2  remaining binding (binding; competition with immobilised ligand; 1 µM): 24%
c1cncc(-c2cccc(Nc3nccc(NC4CCCCC4)n3)c2)c1  remaining binding (binding; competition with immobilised ligand; 10 µM): 64%
N[C@H]1CCN(c2nccc(-c3cnn4ncccc34)n2)C1  remaining binding (binding; 1 µM): 86%
CS(=O)(=O)NCC[C@H](NC(=O)c1cncc2c1cnn2-c1ccc(F)cc1)c1ccnc(S(C)(=O)=O)c1  remaining binding (cell-free assay; competition with immobilised ligand; 1 µM): 100%
FC(F)(F)Oc1cccc(-c2cnc3ccc(-c4ccncc4)nn23)c1  remaining binding (cell-free assay; competition with immobilised ligand; 5 µM): 69%
Cc1cnn2ncc(-c3ccnc(N(C)C)n3)c2c1  remaining binding (binding; 1 µM): 100%
C[C@@H](c1ccc(-n2cnc3c(N)ncnc32)cc1)N1CCc2nn(C)c(Cc3ccccc3)c2C1=O  remaining binding (binding; competition with immobilised ligand; 0.1 µM): 57%
F[C@@H]1CCN(c2nccc(-c3cnn4ncccc34)n2)C1  remaining binding (binding; 1 µM): 100%
O=C(NCCCN1CCOCC1)c1ccc(Nc2ncc(Cl)c(-c3ccc(Cl)s3)n2)cc1  remaining binding (binding; competition with immobilised ligand; 1 µM): 56%
CC1=C(C#N)C(c2ccc3c(c2)c(NC(=O)c2ccccc2C)nn3C)C(C#N)=C(C)N1  remaining binding (cell-free assay; competition with immobilised ligand; 1 µM): 79%
COc1cnc(Nc2cccc(S(N)(=O)=O)c2)nc1N1CCN(c2ccccc2)C(=O)C1  remaining binding (binding; competition with immobilised ligand; 1 µM): 71%
